In brackets after ≈: the same amount, converted by molar mass.
How the values were obtained:
Format in all cases: functional
[1] = system: Staphylococcus epidermidis; test: Antibacterial activity against methicillin-sensitive Staphylococcus epidermidis ATCC 12228 by broth microdilution method
In short: (§1)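 MICs were determined by broth microdilution following CLSI recommendations, with clarithromycin and telithromycin run as reference antibiotics.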

Staphylococcus aureus [2] = test: Antibacterial activity against methicillin-resistant Staphylococcus aureus ATCC 33591 by broth microdilution method
In short: (§2)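 MIC values were determined by broth microdilution following Clinical and Laboratory Standards Institute (CLSI) recommendations.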

[3] = system: Staphylococcus epidermidis; test: Antibacterial activity against methicillin-resistant Staphylococcus epidermidis 13-3 by broth microdilution method; in short: as §2
Streptococcus pyogenes [4] = test: Antibacterial activity against methicillin-resistant Streptococcus pyogenes 12-1 by broth microdilution method; in short: as §2
Klebsiella pneumoniae = test: Antibacterial activity against extended spectrum beta-lactamases producing Klebsiella pneumoniae ATCC 700603 by broth microdilution method; in short: as §1
Escherichia coli = test: Antibacterial activity against extended spectrum beta-lactamases non-producing Escherichia coli ATCC 25922 by broth microdilution method; in short: as §1
Streptococcus pyogenes [5] = test: Antibacterial activity against […] Streptococcus pyogenes 12-8 by broth microdilution method; in short: as §1
Moraxella catarrhalis [6] = test: Antibacterial activity against clarithromycin-sensitive Moraxella catarrhalis 12-1 by broth microdilution method; in short: as §1
Staphylococcus aureus [7] = test: Antibacterial activity against methicillin-sensitive Staphylococcus aureus ATCC 29213 by broth microdilution method; in short: as §1
Moraxella catarrhalis [8] = test: Antibacterial activity against clarithromycin-resistant Moraxella catarrhalis 12-2 by broth microdilution method; in short: as §2
Pseudomonas aeruginosa = test: Antibacterial activity against Pseudomonas aeruginosa ATCC 27853 by broth microdilution method; in short: as §1
Haemophilus influenzae [9] = test: Antibacterial activity against azithromycin-sensitive Haemophilus influenzae 11P042 by broth microdilution method; in short: as §1
Staphylococcus aureus [10] = test: Antibacterial activity against methicillin-resistant Staphylococcus aureus 11B117 by broth microdilution method; in short: as §2
Staphylococcus aureus [11] = test: Antibacterial activity against methicillin-sensitive Staphylococcus aureus 11B122 by broth microdilution method; in short: as §1
[12] = system: Staphylococcus epidermidis; test: Antibacterial activity against methicillin-resistant Staphylococcus epidermidis 11C176 by broth microdilution method; in short: as §2
Haemophilus influenzae [13] = test: Antibacterial activity against azithromycin-resistant Haemophilus influenzae 11Q373 by broth microdilution method; in short: as §2
[14] = system: Staphylococcus epidermidis; test: Antibacterial activity against methicillin-sensitive Staphylococcus epidermidis 11X315 by broth microdilution method; in short: as §2
Streptococcus pyogenes [15] = test: Antibacterial activity against erythromycin-sensitive Streptococcus pyogenes 11L264 by broth microdilution method; in short: as §1
Streptococcus pneumoniae [16] = test: Antibacterial activity against erythromycin-resistant Streptococcus pneumoniae 11 J011 by broth microdilution method; in short: as §2
Streptococcus pneumoniae [17] = test: Antibacterial activity against erythromycin-sensitive Streptococcus pneumoniae 11G364 by broth microdilution method; in short: as §1
Streptococcus pyogenes [18] = test: Antibacterial activity against erythromycin-resistant Streptococcus pyogenes 11 N369 by broth microdilution method; in short: as §2

SMILES	MIC [1]	MIC (Staphylococcus aureus [2])	MIC [3]	MIC (Streptococcus pyogenes [4])	MIC (Klebsiella pneumoniae)	MIC (Escherichia coli)	MIC (Streptococcus pyogenes [5])	MIC (Moraxella catarrhalis [6])	MIC (Staphylococcus aureus [7])	MIC (Moraxella catarrhalis [8])	MIC (Pseudomonas aeruginosa)	MIC (Haemophilus influenzae [9])	MIC (Staphylococcus aureus [10])	MIC (Staphylococcus aureus [11])	MIC [12]	MIC (Haemophilus influenzae [13])	MIC [14]	MIC (Streptococcus pyogenes [15])	MIC (Streptococcus pneumoniae [16])	MIC (Streptococcus pneumoniae [17])	also measured
CC[C@H]1OC(=O)[C@@](C)(F)C(=O)[C@H](C)[C@@H](O[C@@H]2O[C@H](C)C[C@H](N(C)C)[C@H]2O)[C@](C)(OC)C[C@@H](C)C(=O)[C@H](C)[C@H]2N(CC/C=C/c3cnc4ccccc4c3)C(=O)O[C@]12C	0.015 µg/mL (≈ 0.0185 µM)	32 µg/mL (≈ 39.4 µM)	32 µg/mL (≈ 39.4 µM)	16 µg/mL (≈ 19.7 µM)	32 µg/mL (≈ 39.4 µM)	8 µg/mL (≈ 9.85 µM)	0.015 µg/mL (≈ 0.0185 µM)	0.015 µg/mL (≈ 0.0185 µM)	0.015 µg/mL (≈ 0.0185 µM)	16 µg/mL (≈ 19.7 µM)	16 µg/mL (≈ 19.7 µM)										
CC[C@H]1OC(=O)[C@H](C)C(=O)[C@H](C)[C@@H](O[C@@H]2O[C@H](C)C[C@H](N(C)C)[C@H]2O)[C@](C)(OC)C[C@@H](C)C(=O)[C@H](C)[C@H]2N(CC/C=C/c3cncc4ccc(-c5ccccc5)cc34)C(=O)O[C@]12C	0.5 µg/mL (≈ 0.575 µM)	4 µg/mL (≈ 4.6 µM)	8 µg/mL (≈ 9.19 µM)	8 µg/mL (≈ 9.19 µM)	> 256 µg/mL	> 256 µg/mL	0.125 µg/mL (≈ 0.144 µM)	0.125 µg/mL (≈ 0.144 µM)	1 µg/mL (≈ 1.15 µM)	2 µg/mL (≈ 2.3 µM)	> 256 µg/mL										
CC[C@H]1OC(=O)[C@H](C)C(=O)[C@H](C)[C@@H](O[C@@H]2O[C@H](C)C[C@H](N(C)C)[C@H]2O)[C@](C)(OC)C[C@@H](C)C(=O)[C@H](C)[C@H]2N(CCCCn3cnc(-c4cccnc4)c3)C(=O)O[C@]12C [TELITHROMYCIN]	0.015 µg/mL (≈ 0.0185 µM)	> 256 µg/mL	> 256 µg/mL	> 256 µg/mL	64 µg/mL (≈ 78.8 µM)	8 µg/mL (≈ 9.85 µM)	0.03 µg/mL (≈ 0.0369 µM)	0.125 µg/mL (≈ 0.154 µM)	0.015 µg/mL (≈ 0.0185 µM)	> 256 µg/mL	32 µg/mL (≈ 39.4 µM)	1 µg/mL (≈ 1.23 µM)	> 64 µg/mL	0.062 µg/mL (≈ 0.0764 µM)	0.031 µg/mL (≈ 0.0382 µM)	4 µg/mL (≈ 4.93 µM)	0.062 µg/mL (≈ 0.0764 µM)	0.008 µg/mL (≈ 0.00985 µM)	0.031 µg/mL (≈ 0.0382 µM)	0.016 µg/mL (≈ 0.0197 µM)	MIC (Streptococcus pyogenes [18]): 0.125 µg/mL (≈ 0.154 µM)
CC[C@H]1OC(=O)[C@H](C)C(=O)[C@H](C)[C@@H](O[C@@H]2O[C@H](C)C[C@H](N(C)C)[C@H]2O)[C@](C)(OC)C[C@@H](C)C(=O)[C@H](C)[C@H]2N(CCCNc3cnc4ccccc4c3)C(=O)O[C@]12C												8 µg/mL (≈ 10 µM)	> 64 µg/mL	0.5 µg/mL (≈ 0.627 µM)	0.5 µg/mL (≈ 0.627 µM)	8 µg/mL (≈ 10 µM)	0.5 µg/mL (≈ 0.627 µM)	0.031 µg/mL (≈ 0.0389 µM)	0.5 µg/mL (≈ 0.627 µM)	0.016 µg/mL (≈ 0.0201 µM)	MIC (Streptococcus pyogenes [18]): 64 µg/mL (≈ 80.3 µM)
CC[C@H]1OC(=O)[C@@](C)(F)C(=O)[C@H](C)[C@@H](O[C@@H]2O[C@H](C)C[C@H](N(C)C)[C@H]2O)[C@](C)(OC)C[C@@H](C)C(=O)[C@H](C)[C@H]2N(CCCOc3cnc4ccccc4c3)C(=O)O[C@]12C	0.015 µg/mL (≈ 0.0184 µM)	64 µg/mL (≈ 78.4 µM)	128 µg/mL (≈ 157 µM)	64 µg/mL (≈ 78.4 µM)	32 µg/mL (≈ 39.2 µM)	8 µg/mL (≈ 9.8 µM)	0.015 µg/mL (≈ 0.0184 µM)	0.015 µg/mL (≈ 0.0184 µM)	0.015 µg/mL (≈ 0.0184 µM)	64 µg/mL (≈ 78.4 µM)	16 µg/mL (≈ 19.6 µM)										
CC[C@H]1OC(=O)[C@H](C)C(=O)[C@H](C)[C@@H](O[C@@H]2O[C@H](C)C[C@H](N(C)C)[C@H]2O)[C@](C)(OC)C[C@@H](C)C(=O)[C@H](C)[C@H]2N(CC/C=C/c3cnc4ccccc4c3)C(=O)O[C@]12C												1 µg/mL (≈ 1.26 µM)	64 µg/mL (≈ 80.6 µM)	0.125 µg/mL (≈ 0.157 µM)	0.062 µg/mL (≈ 0.0781 µM)	4 µg/mL (≈ 5.04 µM)	0.062 µg/mL (≈ 0.0781 µM)	≤ 0.004 µg/mL	0.031 µg/mL (≈ 0.039 µM)	≤ 0.004 µg/mL	MIC (Streptococcus pyogenes [18]): 0.25 µg/mL (≈ 0.315 µM)
CC[C@H]1OC(=O)[C@H](C)[C@@H](O[C@H]2C[C@@](C)(OC)[C@@H](O)[C@H](C)O2)[C@H](C)[C@@H](O[C@@H]2O[C@H](C)C[C@H](N(C)C)[C@H]2O)[C@](C)(OC)C[C@@H](C)C(=O)[C@H](C)[C@@H](O)[C@]1(C)O [CLARITHROMYCIN]	0.06 µg/mL (≈ 0.0802 µM)	> 256 µg/mL	> 256 µg/mL	128 µg/mL (≈ 171 µM)	128 µg/mL (≈ 171 µM)	16 µg/mL (≈ 21.4 µM)	0.03 µg/mL (≈ 0.0401 µM)	0.008 µg/mL (≈ 0.0107 µM)	0.12 µg/mL (≈ 0.16 µM)	> 256 µg/mL	128 µg/mL (≈ 171 µM)	8 µg/mL (≈ 10.7 µM)	> 64 µg/mL	0.031 µg/mL (≈ 0.0414 µM)	> 64 µg/mL	8 µg/mL (≈ 10.7 µM)	0.125 µg/mL (≈ 0.167 µM)	0.016 µg/mL (≈ 0.0214 µM)	64 µg/mL (≈ 85.6 µM)	0.031 µg/mL (≈ 0.0414 µM)	MIC (Streptococcus pyogenes [18]): > 64 µg/mL
CC[C@H]1OC(=O)[C@H](C)C(=O)[C@H](C)[C@@H](O[C@@H]2O[C@H](C)C[C@H](N(C)C)[C@H]2O)[C@](C)(OC)C[C@@H](C)C(=O)[C@H](C)[C@H]2N(CC/C=C/c3cncc4cc(C)ccc34)C(=O)O[C@]12C	0.06 µg/mL (≈ 0.0743 µM)	64 µg/mL (≈ 79.2 µM)	128 µg/mL (≈ 158 µM)	64 µg/mL (≈ 79.2 µM)	> 256 µg/mL	64 µg/mL (≈ 79.2 µM)	0.015 µg/mL (≈ 0.0186 µM)	0.015 µg/mL (≈ 0.0186 µM)	0.06 µg/mL (≈ 0.0743 µM)	32 µg/mL (≈ 39.6 µM)	64 µg/mL (≈ 79.2 µM)										

From ChEMBL document CHEMBL4118285, “Synthesis and antibacterial activity of novel ketolides with 11,12-quinoylalkyl side chains” (2018)
